High-throughput results from PubChem.
Only a selection was taken, and hits are over-represented in it overall.
UPR XBP1 act: activators of adaptive arm of unfolded protein response (XBP1) | CHO-XBP1 luciferase reporter, IRE1-XBP1 UPR activation, luminescence; percent of tunicamycin response, DMSO as zero | hit rate 0.33% among 330,000 | activation, % at 20 µM;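 active = versus positive control, 20 µM dose yields 30% or more activation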
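Material – CHO cell line with stable XBP1 luciferase reporter · Buffer or medium – F12 plus 10% FBS · Compound – single point, 20 µM final compound, 1% DMSO · Schedule – 16-18 h cell attachment at 37 °C, then 6 h compound exposure · Signal – Steady-Glo luminescence read · Benchmarks – high control tunicamycin 10 µg/mL final, low control DMSO vehicle only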
Lmaj promast: reduces viability of Leishmania major promastigotes; resazurin fluorescence viability; inhibition, % at 10 µM; hit rate 9% among 200,000; AID 1063; in the data active = inhibition above about 50%;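 also: promastigotes grown with compound for 44 hours at 28 °C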
UPR CHOP act: apoptotic UPR (CHOP) activation. CHO-CHOP luciferase reporter, luminescence; percent of tunicamycin response over DMSO baseline. activation, % at 10 µM. hit rate 0.34% among 330,000;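 active = at 10 µM dose, activation of 40% or more, normalized to positive control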
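Assay system: CHO-CHOP cells, stable luciferase reporter of PERK-eIF2a-CHOP signalling / Buffer or medium: F12 plus 10% serum / Compound dosing: one dose, 10 µM in 0.5% DMSO / Times: 6 h compound treatment, 37 °C / Technique: luciferase luminescence / Read-out: % reporter activation, DMSO baseline versus tunicamycin full activation / Benchmarks: tunicamycin and DMSO controls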
Dynein transport: dynein cargo transport inhibition | 3617.4 mouse cells, GR-EGFP nuclear translocation imaging; test concentration mostly 20 µM; stimulated with dexamethasone, 1 µM; active compounds read low | z-score, hits read low | hit rate 0.47% among 220,000 | AID 1381;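 active = plate z-score of nuclear minus cytoplasmic receptor signal below a set negative limit, without overly bright fluorescence or cell loss, cut at about -3.5 in these data, passing the limit was not always enough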;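 also: z-score of nuclear minus cytoplasmic ring GR-EGFP intensity difference per well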
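Schedule: 48 h induction, then 1 h compound, then 30 min agonist, 37 °C. Buffer or medium: tetracycline-free induction medium containing charcoal-stripped FBS. Reagent: 1.0 µM final dexamethasone stimulus. Evaluation: nuclear versus cytoplasmic GR-EGFP signal, averaged per well. Signal: high-content fluorescence imaging after fixation.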
CHOP inhibitor: inhibitors of CHOP induction in ER stress response. CHO-K1 CHOP-promoter luciferase, tunicamycin-induced, 15-18 h. inhibition, % at 10 µM. hit rate 3.8% among 220,000. AID 2732;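 active = compounds that reduced the stress-induced luciferase reporter signal by more than about 70% of percent inhibition, limit read from the data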
T cruzi repl: blocks replication of Trypanosoma cruzi | T. cruzi beta-gal in NIH3T3, luminescence, 90 h | inhibition, % (no concentration beside the values) | hit rate 1.4% among 300,000;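 active = mean inhibition across valid replicates above about 55%, limit read from the data; inconclusive = mean below that limit but half or more replicates reach it; inactive = mean below it, under half of replicates reach it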;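 also: signal also drops with host cell toxicity which is not excluded here; higher percent means less beta-gal luminescence so fewer parasites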
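Assay system: NIH/3T3 fibroblasts plus reporter T. cruzi. Amount: NIH/3T3 cells, 5,000 per well. Buffer or medium: DMEM, 2% fetal bovine serum. Doses: compound pinned at 50 nL/well, DMSO. Schedule: ≥90 h infection period, 3 h prior cell attachment. Signal: luminescent β-galactosidase signal after 60 min lysis. Read-out: parasite load inhibition, %.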
Each line names hits and unclear results; the compound was inactive in the other large screens.

CC(Cc1ccccc1Sc1ccc(O)cc1)N(C)C (centres undefined)	Lmaj promast 101
CC1CCCCN1C(=O)c1ccc(N2CC3CC(C2)c2cccc(=O)n2C3)c([N+](=O)[O-])c1 (centres undefined)	Lmaj promast 65
CN(C(=O)Oc1ccc(Cl)c2cccnc12)c1ccccc1	Lmaj promast 54
CC(C)CN(CC(C)C)c1ccc(C=C2C(=O)NC(=S)NC2=O)cc1[N+](=O)[O-]	Lmaj promast 81
Cc1ccc(C(=O)NC(O)C(Cl)(Cl)Cl)cc1 (centres undefined)	none
CCCC1COC(Cn2cncn2)(c2ccc(Cl)cc2Cl)O1 (centres undefined)	Lmaj promast 92, T cruzi repl 65
O=C(c1ccc(Cl)cc1)C1CCCN(Cc2ccon2)C1 (centres undefined)	none
O=C(Nc1ccc(F)c([N+](=O)[O-])c1)N1C[C@H]2C[C@@H](C1)c1cccc(=O)n1C2	none (no result: Lmaj promast, Dynein transport, CHOP inhibitor)
O=C(Nc1ccc(OC(=O)N2CCCCC2)cc1)N1CCOCC1	none
Cc1nc2cc([N+](=O)[O-])ccc2c(=O)n1-c1cccc(Br)c1	none (no result: Lmaj promast, Dynein transport, CHOP inhibitor)
COCCCNC(=O)c1c(N)n(Cc2ccco2)c2nc3ccccc3nc12	none (no result: Lmaj promast)
OC1(c2ccccc2F)CC2CCC(C1)N2CCN1CCOCC1 (centres undefined)	Lmaj promast 52
Cc1ccc(-n2c(O)c(/C=N/Nc3ccccc3)c(=O)[nH]c2=O)cc1C	none (no result: Lmaj promast)
O=C1NC(=O)C(=Cc2cc(Cl)ccc2OCc2ccc(C(=O)O)cc2)C(=O)N1	Lmaj promast 94
C=C1C(=O)O[C@@H]2C[C@@H](C)[C@@H]3C=CC(=O)[C@@]3(C)[C@@H](OC(=O)CC(=O)O[C@H]3[C@@H]4C(=C)C(=O)O[C@@H]4C[C@@H](C)[C@@H]4C=CC(=O)[C@]43C)[C@H]12	Dynein transport -4, CHOP inhibitor 108 (no result: Lmaj promast)
CC(N)Cc1c[nH]c2ccc(O)cc12 (centres undefined)	none (no result: UPR XBP1 act, Lmaj promast, UPR CHOP act, Dynein transport, T cruzi repl)
CCCCCn1c(=O)c(C(=O)Nc2nc(CC(=O)OCC)cs2)c(O)c2ccccc21	Lmaj promast 90, CHOP inhibitor 92
CCCCCn1c(=O)c(C(=O)Nc2ccccc2S(N)(=O)=O)c(O)c2ccccc21	Lmaj promast 96, CHOP inhibitor 82, T cruzi repl 69
CC(C)CNC(=O)c1c(N)n(Cc2ccco2)c2nc3ccccc3nc12	none
COc1ccc(C2NCc3ccc4c(c3-n3cccc32)OCO4)cc1O (centres undefined)	Lmaj promast 74 (no result: CHOP inhibitor)
CC(Cc1ccccc1Sc1ccccc1)N(C)C (centres undefined)	Lmaj promast 100
CN1C2CCC1CC(OC(c1ccccc1)c1ccc(Cl)cc1)C2 (centres undefined)	none (no result: UPR XBP1 act, Lmaj promast, UPR CHOP act, Dynein transport, T cruzi repl)
Cc1ccc2c(c1)C1CN(C)CCC1N2C(=O)c1ccc(Br)o1 (centres undefined)	none
OC(c1cccc(Cl)c1)(c1cccc(Cl)c1)C1CN2CCC1CC2 (centres undefined)	Lmaj promast 100
COc1ccc(Cn2c(N)c(C(=O)NCc3ccco3)c3nc4ccccc4nc32)cc1OC	Lmaj promast 59 (no result: CHOP inhibitor, T cruzi repl)
COc1ccccc1CCNC(=O)CCC(=O)N1CC2C[C@@H](C1)Cn1c2cccc1=O	none (no result: Lmaj promast, Dynein transport, CHOP inhibitor)
CCCNC(=O)c1c(N)n(Cc2ccco2)c2nc3ccccc3nc12	CHOP inhibitor 83
COc1ccc(N/N=C/c2c(O)n(-c3cccc(C)c3)c(=O)[nH]c2=O)cc1	Lmaj promast 94
NC(CP(=O)(O)O)C(=O)O (centres undefined)	none (no result: UPR XBP1 act, Lmaj promast, UPR CHOP act, Dynein transport, T cruzi repl)
Cc1ccc2c(c1)C1CN(C)CCC1N2C(=O)c1cccnc1Cl (centres undefined)	none (no result: Lmaj promast)
Nc1c(C(=O)NCc2ccco2)c2nc3ccccc3nc2n1CCN1CCCCC1	Lmaj promast 64, T cruzi repl 69
O=c1[nH]c(=O)n(-c2ccccc2F)c(O)c1C=NCCC1=CCCCC1	none
Cc1ccc(O)c(C(=O)c2cc(C(=O)NCCC(C)C)c(=O)n(CCC(C)C)c2)c1	Lmaj promast 82
O=C(c1ccc(-c2ccccc2)cc1)C1CCCN(Cc2ccn[nH]2)C1 (centres undefined)	Lmaj promast 98
Cc1ccc(Cc2c(C)nc3nc(SCC(=O)N4CCC5(CC4)OCCO5)nn3c2C)cc1	none
COC(=O)C1=C(c2cc3ccccc3s2)C[C@@H]2CC[C@H]1N2C(=O)N1CCCCC1	none (no result: Lmaj promast, Dynein transport, CHOP inhibitor)
CC1(O)CCN2C(=O)CCc3cccc1c32 (centres undefined)	none (no result: Lmaj promast, Dynein transport, CHOP inhibitor, T cruzi repl)
Clc1ccc2c(c1)C(OC1CN3CCC1CC3)c1ccccc1CS2 (centres undefined)	Lmaj promast 100
COCCOC(=O)c1c(N)n(Cc2ccco2)c2nc3ccccc3nc12	none (no result: CHOP inhibitor)
Nc1c(C(=O)OCC2CCCO2)c2nc3ccccc3nc2n1Cc1cccs1 (centres undefined)	Lmaj promast 95
CN(C)/C=C/C(=O)C(Cl)(Cl)Cl	none
Cc1ccc2c(c1)C1CN(C)CCC1N2C(=O)Nc1cccc(C(F)(F)F)c1 (centres undefined)	Lmaj promast 50
Cc1ccc2c(c1)[C@@H]1CN(C)CC[C@@H]1N2C(=O)Nc1cccc(C(F)(F)F)c1	Lmaj promast 81
COc1ccccc1Sc1ccccc1CC(C)N (centres undefined)	Lmaj promast 95
C=CC(C)C(C(=O)c1ccccc1)N(C)C (centres undefined)	none (no result: T cruzi repl)
Fc1ccc(C2=CCN(C(c3cccs3)c3nnnn3CCc3ccccc3)CC2)cc1 (centres undefined)	Lmaj promast 100
Nc1c(C(=O)NCC2CCCO2)c2nc3ccccc3nc2n1Cc1ccco1 (centres undefined)	none (no result: Lmaj promast)
CSc1ccc(CNC(C)C(O)c2ccccc2)cc1 (centres undefined)	Lmaj promast 84
CC(C)OP(=O)(OC(C)C)C(NCc1ccccc1)c1ccccc1 (centres undefined)	none
O=C1CCCN1CC#CCN1CCCC1	none (no result: Lmaj promast)
CCC(C)(C)n1nnnc1C(c1cccs1)N1CC=C(c2ccc(F)cc2)CC1 (centres undefined)	none
C[C@]12CC[C@@H](O)CC1CC[C@@H]1[C@@H]2CC[C@]2(C)C(=O)CC[C@@H]12 (some centres undefined)	none (no result: UPR XBP1 act, Lmaj promast, UPR CHOP act, Dynein transport, T cruzi repl)
Nc1c(C(=O)NC2CCCC2)c2nc3ccccc3nc2n1CC1CCCO1 (centres undefined)	Lmaj promast 51, CHOP inhibitor 76
COc1ccc(C(=O)CN2CCOCC2)cc1F	none
